What was measured:
Rad51 = Rad51 accumulation at LacI-FokI DSBs; format: cell-based; details: U2OS-DSB-reporter cells; TSA 0.5 μM vs DMSO; 200 cells per group, at least 2 independent experiments
In short: (§1)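 U2OS cells carrying the LacI-FokI DSB reporter were grown in DMEM with 10% calf serum and siRNA-transfected, then analysed 48–72 h later. DSBs were induced with mCherry-LacI-FokI, with DMSO or 0.5 μM TSA. Coverslips were fixed, permeabilised and immunostained for RPA or Rad51, then mounted with DAPI. The mCherry signal marked the damaged area, where focus presence or intensity was scored after background subtraction per cell.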

[1] = tested on: BRCA1 and 53BP1 at subtelomeric chromatin in 293T cells; test: ChIP BRCA1 and 53BP1 at subtelomeric regions, TRF1-FokI; format: cell-based; details: 293T cells expressing TRF1-FokI, TSA treatment
In short: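 293T cells were transfected with a TRF1-FokI plasmid; controls lacked TRF1-FokI. 16 h later cells were cross-linked in 1% formaldehyde for 10 min and quenched with 0.125 M glycine. Chromatin was sonicated to 200–500 bp and immunoprecipitated overnight at 4°C with BRCA1 or 53BP1 antibodies on protein A agarose. After salt/LiCl/TE washes, chromatin was de-crosslinked overnight at 65°C, then subtelomeric SYBR Green qPCR against input standard curves.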

RPA = RPA accumulation at LacI-FokI DSBs; format: cell-based; details: U2OS-DSB-reporter cells; TSA 0.5 μM vs DMSO; 200 cells per group, at least 2 independent experiments
In short: as §1

H4K20me2 in U2OS cells = test: Immunoblot of total H4K20me2; format: cell-based; details: acid-eluted histones from U2OS cells, 0.5 μM TSA, 5 hours
53BP1 = test: ChIP-qPCR 53BP1 at U2OS-DSB-reporter locus; format: cell-based; details: 0.5 μM TSA, 5 hours before DSB induction by mCherry-LacI-FokI; locus p4
In short: (§2)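 U2OS-DSB-reporter cells were given 0.5 μM TSA or DMSO, for 5 h where stated, and DSBs were induced by mCherry-LacI-FokI. Cells were formaldehyde-crosslinked, and chromatin was sonicated to 200–500 bp and immunoprecipitated overnight at 4°C with antibody to 53BP1, BRCA1 or H4ac. After washing and de-crosslinking, SYBR Green qPCR was run at reporter primer sets, quantified against diluted-input standard curves, with S.E.M. and Student t test.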

BRCA1 = test: ChIP-qPCR BRCA1 at U2OS-DSB-reporter locus; format: cell-based; details: 0.5 μM TSA for 5 hours vs DMSO; DSBs induced by mCherry-LacI-FokI
In short: as §2

H4ac = test: ChIP-qPCR H4ac at U2OS-DSB-reporter locus; format: cell-based; details: 0.5 μM TSA vs DMSO; DSBs induced by mCherry-LacI-FokI
In short: as §2

53BP1 IRIF in U2OS cells = test: 53BP1 IRIF; format: cell-based; details: HDACi 5 hours prior to 10 Gy IR (TSA 0.5 µM), fixed 5 hours later
In short: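 U2OS cells on coverslips were fixed and permeabilized, then incubated with primary antibody against 53BP1, washed in PBST, and incubated with secondary antibody. Coverslips were mounted in DAPI-containing medium. Images were captured on the same day at equal exposure in 8-bit grayscale and analysed on unmodified images.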

BRCA1 mutant cells = details: ref [39],[40], cited from earlier work
[2] = tested on: 53BP1 −/− mouse embryonic fibroblasts; test: Metaphase spreads, radial chromosomes, 53BP1 −/− MEFs; format: cell-based; details: TIP60 siRNA + Olaparib; 53BP1 −/− vs 53BP1 +/+ MEFs
In short: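 53BP1+/+ and 53BP1−/− MEFs were transfected with control or mouse TIP60 siRNA using RNAiMax, analysed 48–72 h later, and treated with Olaparib. Cells were arrested with 0.5 μM nocodazole for 3–4 h, swollen in 75 mM KCl, fixed on ice in 3:1 methanol/acetic acid, dropped onto slides at 55°C and Giemsa-stained. Metaphases were scored for radial chromosomes, with significance by Fisher's exact test.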

U2OS cells = test: Survival following Olaparib; format: cell-based; details: percentage survival
53BP1-Tudor = test: NMR titration of 53BP1-Tudor with H4 peptide; format: binding
In short: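 0.3 mM 15N-labelled 53BP1-Tudor titrated with unlabelled H4 peptide (synthetic H4K20me2, aa 14-27) from a 15 mM stock and followed by 1H-15N HSQC. In the reverse titration, 0.5 mM 13C/15N-labelled recombinant H4KC20me2 (aa 14-27, dimethyl-lysine analogue) received unlabelled Tudor from a 5 mM stock and was followed by 1H-13C HSQC.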

In the case of CC(/C=C/C(=O)NO)=C\[C@@H](C)C(=O)c1ccc(N(C)C)cc1 [TSA, trichostatin A], the “Rad51 accumulation at the LacI-FokI reporter after RVB1 or TIP60 knockdown” value (Rad51) is reported as “restored”, the “response of BRCA1 and 53BP1 at subtelomeric chromatin” value [1] is reported as “divergent response” and the “RPA accumulation at the LacI-FokI reporter after RVB1 or TIP60 knockdown” value (RPA) is reported as “restored”. The “total H4K20me2” value (H4K20me2 in U2OS cells) was “did not affect”, the 53BP1 association (53BP1) was “diminished” and the “increase in BRCA1 occupancy” value (BRCA1) was about 4 fold. For the same molecule, the “H4 acetylation (H4ac)” value (H4ac) was “elevated” and the “53BP1 IRIF” value (53BP1 IRIF in U2OS cells) was “strongly reduced”.

For O=C(c1cc(Cc2n[nH]c(=O)c3ccccc23)ccc1F)N1CCN(C(=O)C2CC2)CC1 [Olaparib], the “sensitivity to Olaparib, BRCA1 mutation with 53BP1 nullizygosity” value (BRCA1 mutant cells; BRCA1 mutation and 53BP1 nullizygosity) is given as “reversed”, the “sensitivity to Olaparib, BRCA1 mutation” value (BRCA1 mutant cells; BRCA1 mutation) is given as “hypersensitivity” and the “impact of TIP60 knockdown on radial chromosome formation by 53BP1 nullizygosity” value [2] is given as “strongly mitigated”. For the same molecule, the “sensitivity to Olaparib, TIP60 deficiency with accompanying 53BP1 knockdown” value (U2OS cells; TIP60 and 53BP1 siRNA) was “reversed” and the “sensitivity to Olaparib, TIP60 deficiency” value (U2OS cells; TIP60 siRNA) was “hypersensitivity”.

For “non-methylated H4K20 peptide: corresponding non-methylated peptide, control”, the “Trp1495 indole HN shift, in words” value (53BP1-Tudor; ^1H-^15N HSQC, 53BP1-Tudor titrated with non-methylated peptide, vs H4K20me2) was “markedly reduced”.

For “H4K20me2: H4K20me2 peptide (aa 14-27) chemically synthesized”, the “shifts of Trp1495 side chain resonances” value (53BP1-Tudor; ^1H-^13C HSQC, 298 K, pH 7.0) was “large downfield shifts”, the “downfield shift of Trp1495 indole HN proton” value (53BP1-Tudor; ^1H-^15N HSQC, 0.3 mM ^15N-labeled 53BP1-Tudor, 298 K, 25 mM sodium phosphate, pH 7.0) was 0.8 p.p.m and the “changes in chemical shift of 53BP1-Tudor binding cage residues (Trp1495, Tyr1502, Phe1519, Asp1521, Tyr1523)” value (53BP1-Tudor; ^1H-^15N HSQC, 298 K, 25 mM sodium phosphate, pH 7.0) was “pronounced changes in chemical shift”.
